Test [1] concerns the target T1, Dihydrofolate reductase (Rattus norvegicus, UniProt Q920D2).
T1 sequence (Q920D2 whole entry): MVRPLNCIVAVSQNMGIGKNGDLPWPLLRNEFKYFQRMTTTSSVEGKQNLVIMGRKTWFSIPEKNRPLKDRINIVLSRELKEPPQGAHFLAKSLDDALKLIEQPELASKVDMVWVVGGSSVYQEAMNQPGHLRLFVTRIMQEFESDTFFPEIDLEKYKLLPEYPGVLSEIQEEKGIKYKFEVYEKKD
Nature of the test: Inhibitory activity against cell free dihydrofolate reductase (DHFR) from rat. Particulars: for pIC50: read-out: I50.

The target in test [2] is T2, Dihydrofolate reductase (Candida albicans, UniProt P22906).
T2 sequence (P22906 whole entry): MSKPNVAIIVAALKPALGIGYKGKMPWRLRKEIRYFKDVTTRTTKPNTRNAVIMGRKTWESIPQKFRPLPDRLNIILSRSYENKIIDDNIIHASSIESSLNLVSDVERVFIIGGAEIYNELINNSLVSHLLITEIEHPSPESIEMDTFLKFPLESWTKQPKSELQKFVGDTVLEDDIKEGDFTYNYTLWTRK
Nature of the test: Inhibitory activity against cell free dihydrofolate reductase (DHFR) from Candida albicans. Particulars: for pIC50: read-out: I50.

Test [3] is described as follows: Inhibitory activity against dihydropteroic acid synthase (SYN) from Mycobacterium lufu (DDS sensitive). As to conditions: read-out: I50.
For test [4], the target named is T3, Dihydropteroate synthetase, putative (Plasmodium berghei str. ANKA, UniProt A0A113T0T6).
T3 sequence (A0A113T0T6 whole entry): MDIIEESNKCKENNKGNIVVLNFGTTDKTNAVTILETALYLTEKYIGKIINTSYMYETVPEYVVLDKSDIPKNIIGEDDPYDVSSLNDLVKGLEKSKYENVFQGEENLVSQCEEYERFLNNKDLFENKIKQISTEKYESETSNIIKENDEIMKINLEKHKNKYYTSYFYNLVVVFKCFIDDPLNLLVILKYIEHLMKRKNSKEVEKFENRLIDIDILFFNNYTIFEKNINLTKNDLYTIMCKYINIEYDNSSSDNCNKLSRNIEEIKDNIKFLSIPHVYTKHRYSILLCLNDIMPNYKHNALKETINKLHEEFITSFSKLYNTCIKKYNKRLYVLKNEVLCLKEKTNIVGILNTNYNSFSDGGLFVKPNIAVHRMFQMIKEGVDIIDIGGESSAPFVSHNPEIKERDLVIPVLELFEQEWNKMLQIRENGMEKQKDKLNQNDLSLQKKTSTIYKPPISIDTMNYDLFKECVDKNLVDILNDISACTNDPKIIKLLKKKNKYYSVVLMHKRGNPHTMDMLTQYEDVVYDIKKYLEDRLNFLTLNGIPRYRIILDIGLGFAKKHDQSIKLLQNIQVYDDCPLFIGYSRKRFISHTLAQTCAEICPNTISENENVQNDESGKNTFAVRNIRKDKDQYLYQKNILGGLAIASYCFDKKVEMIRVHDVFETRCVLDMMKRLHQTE
Briefly: Inhibitory activity against dihydropteroic acid synthase (SYN) from Plasmodium berghei. Particulars: read-out: I50.

The nature of test [5]: Inhibitory activity against dihydropteroic acid synthase (SYN) from Escherichia coli. Particulars: read-out: I50.
A short description of test [6]: Inhibitory activity against dihydropteroic acid synthase (SYN) from Mycobacterium lufu (DDS resistant). Particulars: read-out: I50.
The nature of test [7]: Inhibitory activity against dihydropteroic acid synthase (SYN) from candida albicans. As to conditions: read-out: I50. The method, boiled down:
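Partially purified SYN extract was prepared from C. albicans ATCC 11651 and incubated with sulfones at pH 8.4. Periodic samples were quenched with trichloroacetic acid, and folate formed was quantified by bioassay with folate-requiring Streptococcus faecium. I50 is the concentration giving a 50% decrease in dihydropteroic acid production versus the uninhibited control.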

In test [8] the test system is Candida albicans. Briefly: Inhibitory effect on Candida albicans YEM12 Strain. Format: functional. The method, boiled down:
(§1)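 MICs were determined by serial dilution in RPMI medium. MIC is the lowest concentration giving culture turbidity ≤20% of the control culture.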

Test [9] relates to Candida albicans. Nature of the test: Inhibitory effect on Candida albicans YEM13 BENup Strain. It counts as functional. Summed up:
as §1

The subject of test [10] is Candida albicans. Nature of the test: Inhibitory effect on Candida albicans YEM15 CDR1CDR2up Strain. Format: functional. The method, boiled down: as §1
In test [11] the test system is Candida albicans. Briefly: Inhibitory effect on Candida albicans wild type YEM14 Strain. Format: functional. Summed up:
as §1

For test [12], the system named is Candida albicans. Briefly: Inhibitory effect on Candida albicans wild type YEM30 Strain. Format: functional. Summed up: as §1
For test [13], the system named is Candida albicans. Nature of the test: Inhibitory effect on Candida albicans YEM27 quad deletion Strain. It counts as functional. Summed up:
as §1

Molecules are shown by their SMILES. pIC50: −log10 of the molar value. In brackets after ≈: the same amount, converted by molar mass.

For `Nc1ncc(NCc2cccc(Cl)c2)c(N)n1`, the pIC50 in [1] is 4.30; in [2], 4.86.

In [1], `COc1ccc(CNc2cnc(N)nc2N)cc1` came in with an I50 of 146.2 uM l-1. Besides, the pIC50 in test [2] is 4.28.

As to `COc1ccc(CNc2cnc(N)nc2N)cc1OC`, the values for the I50 in [1] and in [2] were 197.3 uM l-1 and 125.8 uM l-1, respectively.

For the compound `Nc1ncc(OCc2c(Cl)cccc2Cl)c(N)n1`, the values for the pIC50 in test [1] and in test [2] were 5.59 and 5.51, respectively.

As to `Nc1ncc(Cc2cccc3ccccc23)c(N)n1`, the pIC50 in test [1] was 4.53; in test [2], 4.27.

Regarding `COC(=O)c1ccc(S(=O)(=O)c2ccc(N)cc2)cc1`, the pIC50 is 4.93 in test [3], 3.83 in [4], 3.83 in test [5] and 4.86 in test [6].

With `Nc1ncc(NCc2ccccc2Cl)c(N)n1`, the pIC50 in test [1] was 4.15; in test [2] it was 5.18.

In the case of `Nc1ncc(CNc2ccccc2)c(N)n1`, in test [1], the I50 came to 133.1 uM l-1. In addition, the pIC50 in test [2] was 4.23.

Turning to `Cc1nc(N)nc(N)c1Cc1ccccc1`, the pIC50 in [1] was 5.47; in test [2] it was 5.73.

For `Nc1ncc(OCc2ccc(OCCCCN3C(=O)c4ccccc4C3=O)cc2)c(N)n1`, the results for the pIC50 in test [1] and in [2] were 5.22 and 7.11, respectively.

Take `Nc1ncc(OCc2ccc(OCc3ccccc3)cc2)c(N)n1`: the results for the pIC50 in test [1] and in [2] were 4.40 and 5.55, respectively.

Consider `Nc1ncc(OCc2ccccc2)c(N)n1`, for which the pIC50 is 5.00 in test [1] and 5.91 in test [2].

On to `COc1cc(COc2cnc(N)nc2N)ccc1OCCCc1ccccc1`, for which the pIC50 is 4.23 in test [1] and 5.21 in test [2].

In the case of `Nc1ncc(CCc2ccccc2)c(N)n1`, the pIC50 in test [1] was 4.40; in test [2], 5.47.

Regarding `Nc1ncc(CSc2ccc3ccccc3c2)c(N)n1`, the I50 in test [1] is reported as 110.6 uM l-1. Further, the pIC50 in test [2] is 4.51.

With `Nc1ccc(S(=O)(=O)c2ccccc2)cc1`, the pIC50 in test [3] was 4.92; in test [4], 3.98; in test [7] it was 4.88; in test [5], 3.94; in test [6], 4.92.

With `Cc1ccc(S(=O)(=O)NCCCOc2ccc(COc3cnc(N)nc3N)cc2)cc1`, the pIC50 is 5.35 in test [1] and 6.36 in test [2].

As to `CNc1ccc(S(=O)(=O)c2ccc(N)cc2)cc1`, the pIC50 in test [3] was 5.89; in test [4], 4.57; in test [7], 5.55; in test [5] it was 4.34; in test [6], 5.70.

`Nc1ncc(NCc2cccc3ccccc23)c(N)n1`: the pIC50 in test [1] is 5.23; in [2], 5.86.

As for `COc1cc(COc2cnc(N)nc2N)ccc1OCCCNS(=O)(=O)c1ccc(C)cc1`, the values for the pIC50 in test [1] and in test [2] were 5.34 and 6.27, respectively.

In the case of `Nc1ccc(S(=O)(=O)c2ccc(N)cc2)cc1` [DAPSONE], the pIC50 in test [3] was 5.92; in test [4] it was 4.91; in [7] it was 5.75; in test [5] it was 4.46; in test [6], 5.93.

The compound `CC(C)(C)c1ccc(COc2cnc(N)nc2N)cc1` came in with an I50 in test [1] of 106 uM l-1. Moreover, the pIC50 in [2] was 4.62.

Consider `Nc1ccc(S(=O)(=O)c2ccc(C(=O)O)cc2)cc1`, for which the pIC50 is 5.44 in test [3], 5.56 in test [7], 4.13 in test [5] and 5.50 in test [6].

In test [1], `Nc1ncc(Cc2ccccc2)c(N)n1` yielded an I50 of 115.3 uM l-1. Besides, the pIC50 in test [2] was 4.04.

Regarding `Nc1ncc(OCc2ccc(Cl)c(Cl)c2)c(N)n1`, the figures for the pIC50 in test [1] and in test [2] were 4.25 and 5.43, respectively.

Regarding `COc1ccc(COc2cnc(N)nc2N)cc1`, the values for the pIC50 in [1] and in test [2] were 4.00 and 4.58, respectively.

For the compound `Cc1nc(N)nc(N)c1OCc1ccc(Cl)c(Cl)c1`, the results for the pIC50 in test [1] and in test [2] were 5.34 and 5.87, respectively.

As for `Nc1ccc(S(=O)(=O)c2ccc(NCC(=O)O)cc2)cc1` [ACEDIASULFONE], the pIC50 in test [3] is 6.06; in [4] it was 4.75; in [7], 5.91; in test [5] it was 4.43; in [6] it was 6.09.

Regarding `Nc1ncc(NCc2ccc(Cl)c(Cl)c2)c(N)n1`, the I50 in test [1] was more than 350 uM l-1. Further, the pIC50 in test [2] is 4.07.

As for `CN(C)c1ccc(S(=O)(=O)c2ccc(N)cc2)cc1`, the pIC50 in test [3] was 5.75; in [4] it was 4.67; in test [7], 5.42; in test [6], 5.69.

Turning to `Nc1ncc(OCc2ccccc2Cl)c(N)n1`, the pIC50 was 5.45 in [1] and 6.14 in test [2].

Consider `Cc1nc(N)nc(N)c1CCc1ccccc1`, for which the pIC50 is 4.89 in [1] and 5.38 in test [2].

Take `Cc1nc(N)nc(N)c1CCCc1ccccc1`: the pIC50 was 6.09 in [1] and 5.00 in test [2].

For the compound `CC(=O)Nc1ccc(S(=O)(=O)c2ccc(N)cc2)cc1` [MONO-N-ACETYL DAPSONE], the pIC50 is 5.15 in test [3], 4.48 in test [4], 4.12 in test [5] and 5.39 in test [6].

`Nc1ncc(Cc2ccc(OCCCCN3C(=O)c4ccccc4C3=O)cc2)c(N)n1`: the pIC50 in test [1] is 5.44; in test [2], 7.33.

In the case of `Cc1ccc(S(=O)(=O)NCCCCOc2ccc(Cc3cnc(N)nc3N)cc2)cc1`, the pIC50 in test [1] was 5.76; in [2] it was 6.24.

On to `OC(Cn1cncn1)(Cn1cncn1)c1ccc(F)cc1F` [FLUCONAZOLE], for which the minimum inhibitory concentration (MIC) (commonly the lowest concentration found to suppress growth) in test [8] is 1 µg/mL (≈ 3.27 µM); in test [9], 64 µg/mL (≈ 209 µM); in [10] it was 64 µg/mL (≈ 209 µM); in [11], 64 µg/mL (≈ 209 µM); in test [12], 2 µg/mL (≈ 6.53 µM); in test [13], not above 0.25 µg/mL.

Consider `Nc1ncc(/C=C/c2ccccc2)c(N)n1`, for which, in test [1], the I50 is on record as 130.6 uM l-1. For the same compound, in test [2], the pIC50 is 5.24.

Regarding `Nc1ncc(OCc2ccc(OCCCN3C(=O)c4ccccc4C3=O)cc2)c(N)n1`, the pIC50 in [1] is 4.80; in test [2], 6.21.

In the case of `Nc1ncc(NCc2ccc3ccccc3c2)c(N)n1`, the pIC50 in [1] was 4.15; in [2], 4.79.

As to `COc1ccc(S(=O)(=O)c2ccc(N)cc2)cc1`, the pIC50 in test [3] was 5.12; in test [7], 5.04; in [5], 3.89; in [6], 5.03.

Take `CCNc1ccc(S(=O)(=O)c2ccc(N)cc2)cc1`: the pIC50 in [3] was 5.56; in test [7], 5.50; in test [5], 4.38; in [6], 5.83.

As to `Nc1ncc(OCc2ccc(Br)c3ccccc23)c(N)n1`, the results for the pIC50 in [1] and in test [2] were 5.55 and 6.31, respectively.

The compound `COc1ccc(CCc2cnc(N)nc2N)cc1OC` showed an I50 in test [1] of 315.3 uM l-1. The pIC50 in [2] is 4.45.

Consider `COC(=O)CNc1ccc(S(=O)(=O)c2ccc(N)cc2)cc1`, for which the pIC50 is 5.65 in test [3], 5.88 in test [7], 3.99 in test [5] and 5.58 in [6].

`Cc1ccc(S(=O)(=O)c2ccc(N)cc2)cc1`: the pIC50 in test [3] is 5.09; in [4], 4.32; in test [7], 5.00; in test [5] it was 4.05; in test [6], 5.23.

For the compound `Nc1ncc(Cc2ccc3ccccc3c2)c(N)n1`, the values for the pIC50 in [1] and in [2] were 4.21 and 5.32, respectively.

On to `COc1cc(Cc2cnc(N)nc2N)cc(OC)c1OCCCNc1ccc(N(C)C)cc1`, for which, in test [2], the pIC50 is 6.01.

For `Nc1ccc(S(=O)(=O)c2ccc(Cl)cc2)cc1`, the pIC50 in [3] was 4.89; in test [7] it was 4.84; in test [6] it was 4.73.

The values above are taken from ChEMBL document CHEMBL1139439, “Folate-synthesizing enzyme system as target for development of inhibitors and inhibitor combinations against Candida albicans-synthesis and biological activity of new 2,4-diaminopyrimidines and 4'-substituted 4-aminodiphenyl sulfones” (J Med Chem, 2004).
